In ChEMBL document CHEMBL1140299, “1-Benzhydryl-3-phenylurea and 1-benzhydryl-3-phenylthiourea derivatives: new templates among the CB1 cannabinoid receptor inverse agonists” (J Med Chem, 2005):

Key:
[1] = molecular target: Cannabinoid receptor 2 (Homo sapiens) (UniProt P34972); test: Displacement of [3H]CP-55940 from human CB2 receptor expressed in CHO cells at 10 uM; format: cell-based
Procedure, shortened: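 Competition binding on membranes of cells expressing hCB2 (40 µg per tube) with [3H]-CP-55940 (1 nM) at 30 °C for 1 h. Buffer: 50 mM Tris-HCl, 3 mM MgCl2, 1 mM EDTA, 0.5% BSA, pH 7.4. DMSO stocks diluted 100× into buffer. Nonspecific binding defined with 10 µM HU-210. Bound label collected by filtration on PEI-pretreated GF/B filters and counted by scintillation. Run at least in triplicate.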

[2] = molecular target: T1, Cannabinoid receptor 1 (Homo sapiens, UniProt P21554); test: biochemical; format: cell-based, CHO
T1 sequence (P21554 whole entry): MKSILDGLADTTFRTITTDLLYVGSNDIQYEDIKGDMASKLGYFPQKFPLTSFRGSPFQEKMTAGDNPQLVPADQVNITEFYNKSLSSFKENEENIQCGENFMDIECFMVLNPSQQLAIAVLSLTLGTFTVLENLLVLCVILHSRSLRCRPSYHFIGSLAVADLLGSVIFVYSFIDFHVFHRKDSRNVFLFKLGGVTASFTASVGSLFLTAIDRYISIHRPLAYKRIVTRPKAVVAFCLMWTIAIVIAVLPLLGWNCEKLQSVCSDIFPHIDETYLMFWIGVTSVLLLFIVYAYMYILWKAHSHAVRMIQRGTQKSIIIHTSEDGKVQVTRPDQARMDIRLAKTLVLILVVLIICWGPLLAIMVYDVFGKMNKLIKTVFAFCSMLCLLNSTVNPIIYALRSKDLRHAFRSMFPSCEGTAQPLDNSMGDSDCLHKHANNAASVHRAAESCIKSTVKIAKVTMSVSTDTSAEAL

[3] = molecular target: T1, Cannabinoid receptor 1; details: at 10 µM
[4] = molecular target: T1, Cannabinoid receptor 1; test: Activity at human CB1 receptor by [35S]GTP-gamma-S binding stimulation assay; format: functional

Cannabinoid receptor 2 (Homo sapiens), sequence (P34972 whole entry): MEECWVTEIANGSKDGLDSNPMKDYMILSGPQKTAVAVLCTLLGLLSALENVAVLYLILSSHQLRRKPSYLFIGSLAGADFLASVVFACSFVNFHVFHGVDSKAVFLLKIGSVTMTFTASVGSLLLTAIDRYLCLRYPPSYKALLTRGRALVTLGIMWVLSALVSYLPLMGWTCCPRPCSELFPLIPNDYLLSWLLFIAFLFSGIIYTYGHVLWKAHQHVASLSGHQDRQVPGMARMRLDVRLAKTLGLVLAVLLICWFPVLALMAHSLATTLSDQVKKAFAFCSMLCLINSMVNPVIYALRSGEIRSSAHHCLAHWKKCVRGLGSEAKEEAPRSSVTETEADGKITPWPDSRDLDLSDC

SMILES | Activity [1] | Ki [2] | Emax ([3]; filed as inverse agonist) | EC50 [4] | Emax ([3]; filed as agonist)
O=C1NC(c2ccccc2)(c2ccccc2)C(=O)N1c1ccc(Br)cc1 | < 20% |  |  |  | 
O=C1N(c2ccccc2)C(=S)NC1(c1ccc(Br)cc1)c1ccc(Br)cc1 | < 20% | 3.45 µM (antagonist) |  |  | 
O=C(Nc1ccc(Cl)cc1)NC(c1ccccc1)c1ccccc1 | < 20% |  |  |  | 
O=C(Nc1ccccc1)NC(c1ccc(Cl)cc1)c1ccc(Cl)cc1 | 23% | 7.05 µM (antagonist) |  |  | 
S=C(Nc1ccccc1)NC(c1ccc(Br)cc1)c1ccc(Br)cc1 | 29% | 1.8 µM (antagonist) |  |  | 
O=C(Nc1ccc(CO)cc1)NC(c1ccc(Br)cc1)c1ccc(Br)cc1 | < 20% |  |  |  | 
O=C(Nc1ccc(F)cc1)NC(c1ccccc1)c1ccccc1 | < 10% |  |  |  | 
O=C(Nc1ccc(Br)cc1)NC(c1ccc(Br)cc1)c1ccc(Br)cc1 | 22% | 0.5 µM (antagonist) | -61% | 0.5 µM (inverse agonist) | 
O=C1NC(c2ccc(Br)cc2)(c2ccc(Br)cc2)C(=O)N1c1ccccc1 | < 20% |  |  |  | 
O=C1N(c2ccc(Cl)cc2)C(=S)NC1(c1ccc(Br)cc1)c1ccc(Br)cc1 | < 20% | 2.75 µM (antagonist) |  |  | 
COc1ccc(NC(=O)NC(c2ccccc2)c2ccccc2)cc1 | < 20% |  |  |  | 
S=C(Nc1ccccc1)NC(c1ccc(Cl)cc1)c1ccc(Cl)cc1 | 23% | 2.9 µM (antagonist) |  |  | 
CCCCCCc1ccc(NC(=O)NC(c2ccccc2)c2ccccc2)cc1 | 24% |  |  |  | 
CCCCCCC(C)(C)c1cc(O)c2c(c1)OC(C)(C)[C@H]1CC=C(CO)C[C@H]21 [DEXANABINOL] |  | 0.019 µM (antagonist) |  | 0.0006 µM (inverse agonist) | 200%
O=C(Nc1ccccc1)NC(c1ccc(Br)cc1)c1ccc(Br)cc1 | 38% | 2.9 µM (antagonist) |  |  | 
O=C(Nc1ccc(I)cc1)NC(c1ccc(Br)cc1)c1ccc(Br)cc1 | 34% |  |  |  | 
O=C(Nc1ccccc1)NC(c1ccc(F)cc1)c1ccc(F)cc1 | < 10% |  |  |  | 
O=C(Nc1ccc(Cl)cc1)NC(c1ccc(Br)cc1)c1ccc(Br)cc1 | 31% | 0.65 µM (antagonist) | -72% | 0.45 µM (inverse agonist) | 
S=C(Nc1ccc(Cl)cc1)NC(c1ccc(Br)cc1)c1ccc(Br)cc1 | 29% | 1.5 µM (antagonist) | -61% | 1.25 µM (inverse agonist) | 
O=C(Nc1ccc(Cl)cc1)NC(c1ccc(Cl)cc1)c1ccc(Cl)cc1 | 24% | 1.1 µM (antagonist) | -74% | 1.05 µM (inverse agonist) | 
O=C(Nc1ccc(I)cc1)NC(c1ccccc1)c1ccccc1 | < 10% |  |  |  | 
O=C(Nc1ccccc1)NC(c1ccccc1)c1ccccc1 | < 10% |  |  |  | 
O=C1NC(c2ccccc2)(c2ccccc2)C(=O)N1c1ccccc1 | < 20% |  |  |  | 
O=C(Nc1ccccc1F)NC(c1ccccc1)c1ccccc1 | < 10% |  |  |  | 
S=C(Nc1ccc(Cl)cc1)NC(c1ccc(Cl)cc1)c1ccc(Cl)cc1 | 23% | 1.9 µM (antagonist) |  |  | 
O=C1NC(c2ccc(F)cc2)(c2ccc(F)cc2)C(=O)N1c1ccccc1 | < 20% |  |  |  | 
CCCCCCc1ccc(NC(=O)NC(c2ccc(Br)cc2)c2ccc(Br)cc2)cc1 | < 20% |  |  |  | 
O=C(Nc1ccc(Br)cc1)NC(c1ccc(I)cc1)c1ccc(I)cc1 | 19% | 0.75 µM (antagonist) |  |  | 
O=C(Nc1ccc(Br)cc1)NC(c1ccc(Cl)cc1)c1ccc(Cl)cc1 | 29% | 1.25 µM (antagonist) | -66% | 0.7 µM (inverse agonist) | 
O=C(Nc1ccc(Br)cc1)NC(c1ccccc1)c1ccccc1 | < 20% |  |  |  | 
